RBBP9 inh – human RBBP9 inhibitors, primary screen, biochemical, fluorescence polarization, FP-Rh probe, HTS. Serine hydrolase RBBP9 (Homo sapiens), O75884. recombinant RBBP9. inhibition, % at 7.94 µM. AID 1515, 2009. actives 0.2% (n = 220,000);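 active = inhibition above the campaign mean of all tested compounds plus 3 SD, cut at about 14% in these data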;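 note: plate controls were DMSO wells with RBBP9 for no effect and wells lacking RBBP9 protein for full effect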
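System: RBBP9 protein / Buffer or medium: Tris/NaCl buffer pH 8.0 with 0.1% Pluronic / Probe or stimulus: Serine-hydrolase probe FP-Rh, 375 nM pre-mixing / Dosing: 7.94 µM single dose, 0.794% DMSO / Times: enzyme-compound preincubation 30 min, then probe labeling 45 min, 25 °C / Technique: fluorescence polarization (mP), excitation 525 nm, emission 598 nm / Replication: singlicate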
Wee1 stabilizer – Wee1 degradation inhibitors, primary screen, cell-based, HeLa, Wee1K328M-luciferase, luminescence | actives 1.2% (n = 220,000) | HeLa Luc-Wee1K328M stability; 100% = proteasome inhibitor MG132 effect | reporter increase, % at 5 µM | Wee1-like protein kinase (Homo sapiens), P30291;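 active = activation above the mean of all tested compounds plus 3 SD, set per screening run, cut at about 8.8% in these data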;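 note: cells exposed to compound for 20 h before luminescence read; 0% = DMSO alone and 100% = MG132 at 30 µM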
Target sequence (P30291 whole entry K328M): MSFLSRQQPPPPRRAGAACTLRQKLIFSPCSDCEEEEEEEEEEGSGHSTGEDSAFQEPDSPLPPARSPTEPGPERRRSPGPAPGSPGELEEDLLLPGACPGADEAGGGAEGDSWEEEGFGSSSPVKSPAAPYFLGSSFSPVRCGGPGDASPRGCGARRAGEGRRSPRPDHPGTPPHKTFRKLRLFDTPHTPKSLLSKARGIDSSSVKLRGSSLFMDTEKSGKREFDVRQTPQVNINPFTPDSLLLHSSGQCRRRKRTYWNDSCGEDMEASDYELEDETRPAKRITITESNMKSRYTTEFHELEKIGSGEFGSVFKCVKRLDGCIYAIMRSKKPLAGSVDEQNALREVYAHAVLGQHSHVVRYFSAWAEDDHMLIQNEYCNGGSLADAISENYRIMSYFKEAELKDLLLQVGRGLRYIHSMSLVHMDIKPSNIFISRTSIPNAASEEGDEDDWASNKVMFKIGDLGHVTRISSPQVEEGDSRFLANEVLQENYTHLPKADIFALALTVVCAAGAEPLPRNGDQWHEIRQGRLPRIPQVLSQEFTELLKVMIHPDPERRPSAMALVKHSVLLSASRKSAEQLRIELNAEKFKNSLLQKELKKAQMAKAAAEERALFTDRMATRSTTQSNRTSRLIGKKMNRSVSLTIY
Mdm2 ligase inh – MDM2-luciferase reporter signal enhancers, primary screen, MDM2 E3 ligase inhibitor project, cell-based, luminescence, 1536-well; E3 ubiquitin-protein ligase Mdm2 (Homo sapiens), Q00987; cell-based MDM2 ubiquitination luciferase reporter, 2 h; 0 = plate control, 100 = twice control, blank-subtracted; signal enhancement, % at 5 µM; actives 0.11% (n = 210,000); AID 1230, 2008;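 active = signal enhancement of 30% or more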;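 note: luminescence tracks abundance of the self-degrading MDM2-luciferase fusion protein; higher signal means inhibition of MDM2 E3 ligase activity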
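test system = mammalian cells stably expressing self-ubiquitinating, self-degrading MDM2 E3–luciferase fusion | quantity = 2000 cells/well | incubation = cell settling 4 h, compound treatment 2 h, both 37 °C | signal = luminescence with SteadyLite reagent, 15 min at room temperature | evaluation = % enhancement relative to plate controls after blank subtraction | benchmarks = plate controls and plate blanks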
Ins promoter up – insulin promoter activators in MIN6 cells, imaging, high-content screening, mouse beta cells. MIN6 insulin promoter-GFP reporter; hits give high values. z-score at 5 µM. actives 0.3% (n = 190,000);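 active = z-score above 3 at 5 µM with at least 500 cells counted in the well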
Hsp70 act – Hsp70 transcriptional activators, primary screen, cell-based, HeLa, Hsp70 promoter luciferase, luminescence, 10 µM; actives 0.04% (n = 200,000); HeLa Hsp70 promoter luciferase reporter; scaled: vehicle 0, proteasome-inhibitor control 100%; activation, % at 10 µM;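 active = activation above the mean across all tested compounds plus 3 SD, cutoff set per campaign, cut at about 5.5% in these data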;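 note: 100% = MG132 at 30 µM as the positive control and 0% = DMSO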
INS promoter inh – inhibitors of insulin promoter-driven GFP, primary screen, imaging, TRM-6 cells, eGFP reporter, cell count | reporter expression induced with tamoxifen | inhibition, % at 2 µM | actives 0.9% (n = 130,000) | AID 1273, 2008;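 active = inhibition above the mean plus 3 SD, with well images judged a real hit on visual review, cut at about 60% in these data, passing the limit was not always enough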
RBBP9 inh conf – human RBBP9 inhibitors, retest, confirmation, biochemical, fluorescence polarization, FP-Rh probe, triplicate. shares compounds with RBBP9 inh. recombinant RBBP9. inhibition, % at 7.94 µM. actives 36% (n = 410). AID 1537, 2009;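 active = inhibition above the hit cutoff derived for the primary screen, cut at about 15% in these data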;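 note: 0% = RBBP9 with DMSO and 100% = wells lacking RBBP9 protein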
Active calls of the source: *; / = no result given. Compounds with a hit are over-represented: about 2.2% of the library has one in this group of screens.

SMILES	RBBP9 inh	Wee1 stabilizer	Mdm2 ligase inh	Ins promoter up	Hsp70 act	INS promoter inh	RBBP9 inh conf
CCC(C)(C(=O)NC1CCCC1)N(C(=O)c1ccccn1)c1ccc(C)cc1 (stereo not given)	-1.1	3.0	1.3	/	0.1	/	/
CCOC(=O)c1c(C)oc2c(CC(=O)c3ccccc3)c(Cl)c(O)c(O)c12	15.6*	2.9	-6.0	0.74	-0.2	37.0	13.3
CCCC(CCC)C(=O)Nc1c[nH]c(=O)[nH]c1=O	16.7*	-1.2	-5.1	-0.03	-0.4	-34.3	5.6
Cc1cc2nc(-c3ccc(SCc4ccc(C#N)cc4)nc3)[nH]c2cc1C	-16.7	-1.5	-22.9	-0.03	-0.1	/	/
O=C1c2ccccc2C(=O)N1/N=C/c1ccc(O)c(O)c1O	19.7*	0.7	/	0.28	/	/	45.0*
CC1(C)Cc2c(sc3[nH]c(=S)[nH]c(=O)c23)CO1	-3.6	-1.6	-14.3	-2.15	-0.1	3.7	/
CCNC(=S)NNC(=O)CC(C)C	1.0	2.8	4.1	0.99	-0.3	/	/
O=C(NCc1ccco1)C1CC(c2cccc([N+](=O)[O-])c2)=NO1 (stereo not given)	16.9*	-1.0	-9.4	0.24	-0.2	/	3.6
COc1cc(C(=O)Nc2c(C)cc(C)cc2C)c([N+](=O)[O-])cc1OC	-7.6	-1.1	-6.0	-0.01	-0.2	7.1	/
C=CCn1c(N)c(C(=O)NCc2cccnc2)sc1=S	-0.3	2.1	-10.1	-0.69	-0.1	10.8	/
CCC(C)(C)NC(=O)/C=C/c1cccs1	17.8*	1.5	-16.8	-0.11	-0.3	/	5.6
O=C(Cc1cccs1)Nc1ccccc1NC(=O)Cc1cccs1	15.4*	1.6	-12.6	/	1.1	0.0	11.7
Cc1cc(C)n2c(SCC(=O)N(CC(C)C)c3c(N)n(CC(C)C)c(=O)[nH]c3=O)nnc2n1	-6.8	-0.3	-2.1	0.33	-0.3	-20.0	/
O=C1C=CC(=O)N1CCNc1ncc(C(F)(F)F)cc1Cl	32.6*	-1.8	-12.4	/	0.2	-400.0	30.8*
O=C(Cn1c(-c2ccccc2)c[n+]2ccsc12)c1ccc(Br)cc1	-1.2	5.0	-3.5	-1.89	-0.1	/	/
O=C(NNC(=O)c1cc(O)c(O)c(O)c1)NC1CCCCC1	14.4*	-0.4	-6.3	-0.99	-0.3	/	22.9*
O=C(Nc1c(C(=O)NCc2ccco2)cnn1-c1ccccc1)c1ccc(F)cc1	-9.1	0.5	-10.8	1.74	-0.6	/	/
COc1ccc([N+](=O)[O-])cc1NC(=O)COC(=O)c1ccccn1	-11.6	1.8	-18.0	0.74	-0.2	11.8	/
CN(C)c1ccc(Nc2nc(-c3cccnc3)cs2)cc1	20.4*	4.0	-17.1	0.39	-0.4	/	22.0*
Cc1nn(-c2ccccc2)nc1C(=O)c1c(C)[nH]n(-c2ccccc2)c1=O	15.0*	-0.3	-15.6	/	/	/	0.9
COCCn1c(CN2CCc3ccccc3C2)nc2c1c(=O)n(C)c(=O)n2C	-0.1	3.0	-13.9	-0.62	1.2	11.6	/
Cc1ccc(S(=O)(=O)N2CCN(S(=O)(=O)c3ccccc3)C2)cc1	-6.5	-3.0	-13.3	-0.36	-0.6	-16.7	/
Cc1ccc(S(=O)(=O)Nc2ccc3oc(=O)sc3c2)c(C)c1	19.7*	-1.1	-19.4	0.11	-0.1	25.8	15.6*
Cc1ccccc1CSc1nnc([C@@H]2CCCN2)o1	-13.2	-0.1	-6.0	-0.38	/	/	/
Cc1ccc(/C=C2\SC(=S)N(/N=C/c3cc([N+](=O)[O-])ccc3O)C2=O)o1	15.0*	-0.9	-22.9	-0.26	-0.2	16.7	23.5*
CCCC(=O)Nc1cc(C)c(NC(=O)Cc2ccccc2)cn1	-1.4	0.5	-31.8	0.43	-0.3	/	/
CCOC(=O)C(C(C)=O)c1c(Br)c(O)c(O)c2c(C(=O)c3ccc(C)cc3)coc12 (stereo not given)	23.7*	7.2	/	-8.04	-0.1	/	17.3*
